Activity calls are given as the source filed them. The rule behind the calls is not given here.
Assays:
Pseudomonas aeruginosa [1] = test: Antibacterial activity against Pseudomonas aeruginosa isolate 213BR by Etest; assay type: functional
Pseudomonas aeruginosa [2] = test: Antibacterial activity against Pseudomonas aeruginosa isolate 9BR by Etest; assay type: functional
Pseudomonas aeruginosa [3] = test: Antibacterial activity against Pseudomonas aeruginosa isolate 19BR by Etest; assay type: functional
Pseudomonas aeruginosa [4] = test: Antibacterial activity against Pseudomonas aeruginosa isolate 9BR by Etest in presence of beta-lactamase inhibitor Tazobactam; assay type: functional
Pseudomonas aeruginosa [5] = test: Antibacterial activity against Pseudomonas aeruginosa isolate 213BR by Etest in presence of beta-lactamase inhibitor Tazobactam; assay type: functional
Pseudomonas aeruginosa [6] = test: Antibacterial activity against Pseudomonas aeruginosa isolate 19BR by Etest in presence of beta-lactamase inhibitor Tazobactam; assay type: functional
Pseudomonas aeruginosa [7] = test: Antibacterial activity against Pseudomonas aeruginosa isolate 19BR assessed as growth after the skipped wells was observed after 48 hrs by broth microdilution method; assay type: functional, organism-based
Pseudomonas aeruginosa [8] = test: Antibacterial activity against Pseudomonas aeruginosa isolate 9BR assessed as growth after the skipped wells was observed after 48 hrs by broth microdilution method; assay type: functional, organism-based
Pseudomonas aeruginosa [9] = test: Antibacterial activity against Pseudomonas aeruginosa isolate 213BR assessed as growth after the skipped wells was observed after 48 hrs by broth microdilution method; assay type: functional, organism-based
Pseudomonas aeruginosa [10] = test: Antibacterial activity against Pseudomonas aeruginosa isolate 213BR assessed as lowest concentration at which no growth observed after 48 hrs by broth microdilution method; assay type: functional, organism-based
Procedure, shortened: (§1)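 Broth microdilution per CLSI M7-A6/M100-S15 in cation-adjusted Mueller-Hinton broth, 37°C, 48 h; polymyxin B 0.03 to 32 μg/ml, triplicate runs per isolate. Liberal MIC read as the lowest-concentration well without visible growth; skipped wells (isolated no-growth wells below wells with growth) noted.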

Pseudomonas aeruginosa [11] = test: Antibacterial activity against Pseudomonas aeruginosa isolate 19BR assessed as lowest concentration at which no growth observed after 48 hrs by broth microdilution method; assay type: functional, organism-based; procedure, shortened: as §1
Pseudomonas aeruginosa [12] = test: Antibacterial activity against Pseudomonas aeruginosa isolate 9BR assessed as lowest concentration at which no growth observed after 48 hrs by broth microdilution method; assay type: functional, organism-based
Pseudomonas aeruginosa [13] = test: Increase in phoQ gene expression in Pseudomonas aeruginosa isolate 19BR at 2 ug/ml by quantitative PCR analysis; assay type: functional, organism-based
Procedure, shortened: (§2)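 Cells from MIC plate wells regrown in cation-adjusted Mueller-Hinton broth with 0, 0.125 or 2 μg/ml polymyxin B at 37°C with shaking to OD600 0.5. Total RNA (4 μg) reverse-transcribed for qPCR of phoQ, arnB and PA4773, with rpsL as control. Expression is relative to untreated PAO1; triplicate biological repeats, each at least in duplicate.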

Pseudomonas aeruginosa [14] = test: Increase in PA4773 gene expression in Pseudomonas aeruginosa isolate 19BR at 2 ug/ml by quantitative PCR analysis; assay type: functional, organism-based; procedure, shortened: as §2
Pseudomonas aeruginosa [15] = test: Antimicrobial activity against Pseudomonas aeruginosa PAO1 assessed as outer membrane permeabilization by fluorescence spectrophotometer using NPN fluorescent probe; assay type: functional, organism-based
Procedure, shortened: (§3)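 Cells grown in cation-adjusted Mueller-Hinton broth with 0, 0.125 or 2 μg/ml polymyxin B (preincubation), subcultured 1:100 to mid-log, washed, resuspended to OD600 0.5 in 5 mM HEPES pH 7.2 with 5 μM CCCP. NPN 10 μM final added for baseline. Polymyxin B then added at 0.25–64 μg/ml final; fluorescence ex 350/em 420 nm.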

Pseudomonas aeruginosa [16] = test: Increase in arnB gene expression in Pseudomonas aeruginosa isolate 19BR at 2 ug/ml by quantitative PCR analysis; assay type: functional, organism-based; procedure, shortened: as §2
Pseudomonas aeruginosa [17] = test: Antimicrobial activity against Pseudomonas aeruginosa isolate 213BR assessed as inhibition of growth at 2 ug/ml after 24 hrs; assay type: functional, organism-based
Procedure, shortened: (§4)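 Growth curves run in triplicate: overnight cultures diluted 1:20 into cation-adjusted Mueller-Hinton broth with 0, 0.125 or 2 μg/ml polymyxin B; OD600 read every 20 min for 24 h.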

Pseudomonas aeruginosa [18] = test: Increase in PA4773 gene expression in compound-resistant Pseudomonas aeruginosa isolate 9BR by quantitative PCR analysis; assay type: functional, organism-based
Procedure, shortened: (§5)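 Cells taken from MIC-plate wells at 0, 0.125 or 2 μg/ml polymyxin B, regrown in 10 ml CAMHB at the same level, shaken at 37°C to OD600 0.5. Total RNA (4 μg) reverse-transcribed; qPCR normalised to rpsL and expressed relative to PAO1 without polymyxin B. Triplicate cultures on separate days from individual MIC plates, each run at least in duplicate.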

Pseudomonas aeruginosa [19] = test: Antimicrobial activity against Pseudomonas aeruginosa isolate 9BR assessed as inhibition of growth at 0.25 ug/ml after 24 hrs; assay type: functional, organism-based
Pseudomonas aeruginosa [20] = test: Increase in arnB gene expression in compound-resistant Pseudomonas aeruginosa isolate 9BR by quantitative PCR analysis; assay type: functional, organism-based; procedure, shortened: as §5
Pseudomonas aeruginosa [21] = test: Effect on phoQ gene expression in Pseudomonas aeruginosa PAO1 at 2 ug/ml by quantitative PCR analysis; assay type: functional, organism-based; procedure, shortened: as §2
Pseudomonas aeruginosa [22] = test: Increase in arnB gene expression in Pseudomonas aeruginosa isolate 213BR at 2 ug/ml by quantitative PCR analysis; assay type: functional, organism-based; procedure, shortened: as §2
Pseudomonas aeruginosa [23] = test: Increase in phoQ gene expression in Pseudomonas aeruginosa isolate 213BR at 2 ug/ml by quantitative PCR analysis; assay type: functional, organism-based; procedure, shortened: as §2
Pseudomonas aeruginosa [24] = test: Antimicrobial activity against 2 ug/ml compound pretreated Pseudomonas aeruginosa isolate 9BR assessed as outer membrane permeabilization at 8 ug/ml by fluorescence spectrophotometer using NPN fluorescent probe; assay type: functional, organism-based; procedure, shortened: as §3
Pseudomonas aeruginosa [25] = test: Antimicrobial activity against 2 ug/ml compound pretreated Pseudomonas aeruginosa isolate 19BR assessed as outer membrane permeabilization at 8 ug/ml by fluorescence spectrophotometer using NPN fluorescent probe; assay type: functional, organism-based; procedure, shortened: as §3
Pseudomonas aeruginosa [26] = test: Effect on arnB gene expression in Pseudomonas aeruginosa PAO1 at 2 ug/ml by quantitative PCR analysis; assay type: functional, organism-based; procedure, shortened: as §2
Pseudomonas aeruginosa [27] = test: Antimicrobial activity against Pseudomonas aeruginosa isolate 19BR assessed as outer membrane permeabilization at => 8 ug/ml by fluorescence spectrophotometer using NPN fluorescent probe; assay type: functional, organism-based; procedure, shortened: as §3
Pseudomonas aeruginosa [28] = test: Increase in PA4773 gene expression in Pseudomonas aeruginosa isolate 213BR at 2 ug/ml by quantitative PCR analysis; assay type: functional, organism-based; procedure, shortened: as §2
Pseudomonas aeruginosa [29] = test: Antimicrobial activity against Pseudomonas aeruginosa isolate 9BR assessed as outer membrane permeabilization by fluorescence spectrophotometer using NPN fluorescent probe; assay type: functional, organism-based; procedure, shortened: as §3
Pseudomonas aeruginosa [30] = test: Antimicrobial activity against Pseudomonas aeruginosa PAO1 assessed as outer membrane permeabilization at 0.125 ug/ml by fluorescence spectrophotometer using NPN fluorescent probe; assay type: functional, organism-based; procedure, shortened: as §3
Pseudomonas aeruginosa [31] = test: Antimicrobial activity against Pseudomonas aeruginosa isolate 19BR assessed as outer membrane permeabilization by fluorescence spectrophotometer using NPN fluorescent probe; assay type: functional, organism-based; procedure, shortened: as §3
Pseudomonas aeruginosa [32] = test: Antimicrobial activity against Pseudomonas aeruginosa isolate 19BR assessed as inhibition of growth at 2 ug/ml after 24 hrs; assay type: functional, organism-based; procedure, shortened: as §4
Pseudomonas aeruginosa [33] = test: Effect on PA4773 gene expression in Pseudomonas aeruginosa PAO1 at 2 ug/ml by quantitative PCR analysis; assay type: functional, organism-based; procedure, shortened: as §2
Pseudomonas aeruginosa [34] = test: Antimicrobial activity against Pseudomonas aeruginosa isolate 9BR assessed as outer membrane permeabilization at => […] ug/ml by fluorescence spectrophotometer using NPN fluorescent probe; assay type: functional, organism-based
Pseudomonas aeruginosa [35] = test: Antimicrobial activity against Pseudomonas aeruginosa PAO1 assessed as outer membrane permeabilization at 4 ug/ml by fluorescence spectrophotometer using NPN fluorescent probe; assay type: functional, organism-based; procedure, shortened: as §3

Molecule: CO/N=C(\C(=O)N[C@@H]1C(=O)N2C(C(=O)[O-])=C(C[N+]3(C)CCCC3)CS[C@H]12)c1csc(N)n1 [CEFEPIME]
- MIC (Pseudomonas aeruginosa [1]): > 256 µg/mL
- MIC (Pseudomonas aeruginosa [2]): > 256 µg/mL
- MIC (Pseudomonas aeruginosa [3]): > 256 µg/mL

Molecule: CC(C)(O/N=C(\C(=O)N[C@@H]1C(=O)N2C(C(=O)[O-])=C(C[n+]3ccccc3)CS[C@H]12)c1csc(N)n1)C(=O)O [CEFTAZIDIME]
- MIC (Pseudomonas aeruginosa [1]): > 256 µg/mL
- MIC (Pseudomonas aeruginosa [2]): > 256 µg/mL
- MIC (Pseudomonas aeruginosa [3]): > 256 µg/mL

Molecule: O=C(O)c1cn(C2CC2)c2cc(N3CCNCC3)c(F)cc2c1=O [CIPROFLOXACIN]
- MIC (Pseudomonas aeruginosa [1]): > 32 µg/mL
- MIC (Pseudomonas aeruginosa [2]): > 32 µg/mL
- MIC (Pseudomonas aeruginosa [3]): > 32 µg/mL

Molecule: C[C@@H](O)[C@H]1C(=O)N2C(C(=O)O)=C(S[C@@H]3CN[C@H](C(=O)N(C)C)C3)[C@H](C)[C@H]12 [MEROPENEM]
- MIC (Pseudomonas aeruginosa [1]): > 32 µg/mL
- MIC (Pseudomonas aeruginosa [2]): > 32 µg/mL
- MIC (Pseudomonas aeruginosa [3]): > 32 µg/mL

Molecule: CCN1CCN(C(=O)N[C@@H](C(=O)N[C@@H]2C(=O)N3[C@@H]2SC(C)(C)[C@@H]3C(=O)O)c2ccccc2)C(=O)C1=O [PIPERACILLIN]
- MIC (Pseudomonas aeruginosa [4]): 96 µg/mL
- MIC (Pseudomonas aeruginosa [5]): 96 µg/mL
- MIC (Pseudomonas aeruginosa [6]): 64 µg/mL

Molecule: COLISTIN
- MIC (Pseudomonas aeruginosa [7]): 4 µg/mL
- MIC (Pseudomonas aeruginosa [8]): 32 µg/mL
- MIC (Pseudomonas aeruginosa [9]): 32 µg/mL
- MIC (Pseudomonas aeruginosa [10]): 2 µg/mL
- MIC (Pseudomonas aeruginosa [11]): 4 µg/mL
- MIC (Pseudomonas aeruginosa [12]): 32 µg/mL

Molecule: POLYMYXIN B
- Activity (Pseudomonas aeruginosa [13]): Active
- Activity (Pseudomonas aeruginosa [14]): Active
- Activity (Pseudomonas aeruginosa [15]): Dose-dependent effect
- MIC (Pseudomonas aeruginosa [7]): 8 µg/mL
- Activity (Pseudomonas aeruginosa [16]): Active
- TIME (Pseudomonas aeruginosa [17]): 4 h
- MIC (Pseudomonas aeruginosa [8]): 64 µg/mL
- Activity (Pseudomonas aeruginosa [18]): Dose-dependent effect
- inhibition (Pseudomonas aeruginosa [19]): inactive
- MIC (Pseudomonas aeruginosa [9]): 8 µg/mL
- MIC (Pseudomonas aeruginosa [10]): 0.5 µg/mL
- Activity (Pseudomonas aeruginosa [20]): Dose-dependent effect
- Activity (Pseudomonas aeruginosa [21]): inactive
- Activity (Pseudomonas aeruginosa [22]): Active
- Activity (Pseudomonas aeruginosa [23]): Active
- MIC (Pseudomonas aeruginosa [1]): 1.5 µg/mL
- MIC (Pseudomonas aeruginosa [11]): 0.25 µg/mL
- Activity (Pseudomonas aeruginosa [24]): inactive
- Activity (Pseudomonas aeruginosa [25]): inactive
- Activity (Pseudomonas aeruginosa [26]): inactive
- Activity (Pseudomonas aeruginosa [27]): Active
- Activity (Pseudomonas aeruginosa [28]): Active
- MIC (Pseudomonas aeruginosa [2]): 4 µg/mL
- MIC (Pseudomonas aeruginosa [12]): 64 µg/mL
- Activity (Pseudomonas aeruginosa [29]): Dose-dependent effect
- Activity (Pseudomonas aeruginosa [30]): Active
- MIC (Pseudomonas aeruginosa [3]): 1.5 µg/mL
- Activity (Pseudomonas aeruginosa [31]): Dose-dependent effect
- TIME (Pseudomonas aeruginosa [32]): 6 h
- Activity (Pseudomonas aeruginosa [33]): inactive
- Activity (Pseudomonas aeruginosa [34]): Active
- Activity (Pseudomonas aeruginosa [35]): Active

From ChEMBL document CHEMBL1649224, “Involvement of pmrAB and phoPQ in polymyxin B adaptation and inducible resistance in non-cystic fibrosis clinical isolates of Pseudomonas aeruginosa” (2009)
